Results from ChEMBL document CHEMBL3860044, “The Rational Design, Synthesis, and Antimicrobial Properties of Thiophene Derivatives That Inhibit Bacterial Histidine Kinases” (J Med Chem, 2016).

What was measured:
Format in all cases: functional
[1] = system: Staphylococcus aureus; test: Bactericidal activity against Staphylococcus aureus ATCC 29213 by broth microdilution method
Procedure, shortened: (§1)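 Clinical resistant isolates and quality control strains (S. aureus ATCC 29213, E. coli ATCC 25922) are tested by EUCAST broth microdilution with a 10⁶ bacteria/mL inoculum, in triplicate, with or without a fixed adjuvant concentration. For MBC, the MIC dilution and at least two more concentrated dilutions are plated and CFU/mL counted.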

[2] = system: Staphylococcus aureus; test: Antibacterial activity against penicillin G-resistant/penicillinase producing Staphylococcus aureus isolate C1P15 by broth microdilution method
Procedure, shortened: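 Broth microdilution per EUCAST on the clinical S. aureus isolate C1P15 (penicillinase producer, penicillin G resistant). Inoculum 10⁶ bacteria per mL. Run in triplicate. S. aureus ATCC 29213 served as the quality-control strain.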

[3] = system: Staphylococcus aureus; test: Antibacterial activity against Staphylococcus aureus ATCC 29213 by broth microdilution method; procedure, shortened: as §1
[4] = system: Staphylococcus aureus; test: Bactericidal activity against penicillin G-resistant/penicillinase producing Staphylococcus aureus isolate C1P15 by broth microdilution method
Procedure, shortened: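 MBC on clinical S. aureus isolate C1P15 (penicillinase, penicillin G resistant), following EUCAST broth microdilution at 10⁶ bacteria per mL, in triplicate. The MIC dilution and at least two more concentrated dilutions were plated and enumerated as CFU/mL. S. aureus ATCC 29213 served as quality control.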

Cc1onc(-c2ccccc2Cl)c1C(=O)N[C@@H]1C(=O)N2[C@@H]1SC(C)(C)[C@@H]2C(=O)O [CLOXACILLIN]
1 µg/mL: MBC [1] | MIC [2] | MIC [3] | MBC [4]
